Tests used:
MG-63 = experiment: Induction of apoptosis against human MG63 cells after 72 hrs; format: functional, cell-based
Procedure, shortened: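 MG-63 osteosarcoma cells, double thymidine block (2.5 mM, 12 h each) for S-phase synchronization. Treated 3 days at 10^-5 and 10^-6 M in DMEM. Permeabilized with 0.2% Triton X plus RNase, 37 °C for 1 h. Stained with propidium iodide 50 µg/mL, 4 °C for 20 min. DNA content by flow cytometry, 488 nm. Mean ± SD of three independent experiments.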

[1] = system: Vitamin K-dependent gamma-carboxylase (Mus musculus); experiment: Ratio of Vmax to Km assessed as 14CO2 incorporation for 30 mins
[2] = substrate: CC(C)=CCC/C(C)=C/CC/C(C)=C/CC/C(C)=C/CC1=C(C)C(=O)c2ccccc2C1=O; experiment: (§1) Activity for gamma-glutamylcarboxylase assessed as 14CO2 incorporation
Procedure, shortened: (§2)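 Mouse liver microsomal γ-glutamylcarboxylase. Reduced (hydroquinone) vitamin K as cofactor, 8 concentrations. Fixed enzyme level with 3.6 mM FLEEL substrate. Buffer: 16 µM ProFIX19 propeptide, 1.4 mM NaH14CO3, 25 mM MOPS pH 7.0, 500 mM NaCl, 0.16% phosphatidylcholine, 0.16% CHAPS, 8 mM DTT, 0.8 M ammonium sulfate. 14CO2 incorporated into peptide over 30 min counted by scintillation. Km and Vmax from initial rates by double-reciprocal plot.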

[3] = substrate: CC1=C(C/C=C(\C)CC/C=C(\C)CC/C=C(\C)CC/C=C(\C)CO)C(=O)c2ccccc2C1=O; experiment: as §1; procedure, shortened: as §2
[4] = substrate: CC(C)=CCC/C(C)=C/CC/C(C)=C/CC/C(C)=C/CC1=C(C)C(=O)c2ccccc2C1=O; experiment: (§3) Activity for gamma-glutamylcarboxylase assessed as 14CO2 incorporation for 30 mins; procedure, shortened: as §2
[5] = substrate: CC1=C(C/C=C(\C)CC/C=C(\C)CC/C=C(\C)CC/C=C(\C)CO)C(=O)c2ccccc2C1=O; experiment: as §3; procedure, shortened: as §2

Q: With `CC(C)=CCC/C(C)=C/CC1=C(C)C(=O)c2ccccc2C1=O` as the molecule, how does the Activity (MG-63) read?
A: Dose-dependent effect

Q: `CC1=C(C/C=C(\C)CC/C=C(\C)CO)C(=O)c2ccccc2C1=O` was tested. Which Activity (MG-63) did it give?
A: Dose-dependent effect

Q: `CC1=C(C/C=C(\C)CC/C=C(\C)CC/C=C(\C)CC/C=C(\C)C=O)C(=O)c2ccccc2C1=O` was tested. Which Activity (MG-63) did it give?
A: Dose-dependent effect

Q: With `CC1=C(C/C=C(\C)CC/C=C(\C)CC/C=C(\C)CO)C(=O)c2ccccc2C1=O` as the molecule, how does the Activity (MG-63) read?
A: Dose-dependent effect

Q: How did the Activity (MG-63) turn out when `CC(C)=CCC/C(C)=C/CC/C(C)=C/CC/C(C)=C/CC1=C(C)C(=O)c2ccccc2C1=O` was run?
A: Dose-dependent effect

Q: `CC(C)=CCC/C(C)=C/CC/C(C)=C/CC1=C(C)C(=O)c2ccccc2C1=O` was tested. Which Activity (MG-63) did it give?
A: Dose-dependent effect

Q: `CC1=C(C/C=C(\C)CC/C=C(\C)CC/C=C(\C)C=O)C(=O)c2ccccc2C1=O` was tested. Which Activity (MG-63) did it give?
A: Dose-dependent effect

Q: Which Activity (MG-63) does the source give for `CC1=C(C/C=C(\C)CC/C=C(\C)C=O)C(=O)c2ccccc2C1=O` here?
A: Dose-dependent effect

Q: With `CC1=C(C/C=C(\C)CC/C=C(\C)CC/C=C(\C)CC/C=C(\C)CO)C(=O)c2ccccc2C1=O` as the molecule, how does the Activity (MG-63) read?
A: Dose-dependent effect

Q: What about the Vmax/Km [1] of the same molecule?
A: 50 pmol/microM

B1: Vitamin K-dependent gamma-carboxylase (Homo sapiens), P38435 (protein)
chain: MAVSAGSARTSPSSDKVQKDKAELISGPRQDSRIGKLLGFEWTDLSSWRRLVTLLNRPTDPASLAVFRFLFGFLMVLDIPQERGLSSLDRKYLDGLDVCRFPLLDALRPLPLDWMYLVYTIMFLGALGMMLGLCYRISCVLFLLPYWYVFLLDKTSWNNHSYLYGLLAFQLTFMDANHYWSVDGLLNAHRRNAHVPLWNYAVLRGQIFIVYFIAGVKKLDADWVEGYSMEYLSRHWLFSPFKLLLSEELTSLLVVHWGGLLLDLSAGFLLFFDVSRSIGLFFVSYFHCMNSQLFSIGMFSYVMLASSPLFCSPEWPRKLVSYCPRRLQQLLPLKAAPQPSVSCVYKRSRGKSGQKPGLRHQLGAAFTLLYLLEQLFLPYSHFLTQGYNNWTNGLYGYSWDMMVHSRSHQHVKITYRDGRTGELGYLNPGVFTQSRRWKDHADMLKQYATCLSRLLPKYNVTEPQIYFDIWVSINDRFQQRIFDPRVDIVQAAWSPFQRTSWVQPLLMDLSPWRAKLQEIKSSLDNHTEVVFIADFPGLHLENFVSEDLGNTSIQLLQGEVTVELVAEQKNQTLREGEKMQLPAGEYHKVYTTSPSPSCYMYVYVNTTELALEQDLAYLQELKEKVENGSETGPLPPELQPLLEGEVKGGPEPTPLVQTFLRRQQRLQEIERRRNTPFHERFFRFLLRKLYVFRRSFLMTCISLRNLILGRPSLEQLAQEVTYANLRPFEAVGELNPSNTDSSHSNPPESNPDPVHSEF
Q: What does the source list for B1?
A: Km [2]: 13.3 µM; Km [3]: 2 µM; Vmax [4]: 126 pmol; Vmax [5]: 99.9 pmol
